Test results published in ChEMBL document CHEMBL5608194, “Novel neuroprotective 5,6-dihydropyrido[2',1':2,3]imidazo[4,5-c]quinoline derivatives acting through cholinesterase inhibition and CB2 signaling modulation” (Eur J Med Chem, 2024).
The source made the active and inactive calls. No cut-off for these calls is given here.

Columns and labels:
[1] = tested on: SH-SY5Y; experiment: Inhibition of MPP+ induced mitochondrial superoxide radical production in human SH-SY5Y cells at 10 uM incubated for 24 hrs by MitoSOX staining based microplate reader assay (reference value: 100%); type: functional
How it was run: (§1)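 Neuron-like SH-SY5Y (20 000 cells/well) co-treated with 5 mM MPP+ and compound for 24 h; plates centrifuged, medium replaced by 5 μM MitoSOX in HBSS, 30 min at 37 °C, fluorescence 500/580 nm; MPP+ signal set to 100 %; triplicates on at least four independent days.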

[2] = tested on: SH-SY5Y; experiment: Cytotoxicity against human SH-SY5Y cells assessed as cell death at 10 uM incubated for 72 hrs by propidium iodide staining based fluorescence assay; type: toxicity
How it was run: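 SH-SY5Y differentiated to neuron-like phenotype with 10 μM all-trans retinoic acid for 48 h, 20 000 cells/well. Compounds from DMSO stocks (DMSO ≤0.5 %) added, then 72 h exposure. Control wells lysed with 1 % Triton X-100 for 1 min, then all wells stained with propidium iodide for fluorescence read-out. Dead-cell proportion expressed relative to Triton X-100-treated control.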

[3] = tested on: SH-SY5Y; experiment: Neuroprotective activity against ATRA-differentiated and 3-NPA induced cell death in human SH-SY5Y cells assessed as cell death at 0.1 uM incubated for 48 hrs by propidium iodide staining based fluorescence assay (reference value: 100%); type: functional
How it was run: (§2)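 ATRA-differentiated SH-SY5Y co-treated with compound and 20 mM 3-nitropropionic acid for 48 h; cell death by propidium iodide fluorescence, 3-NPA-treated signal set to 100 %.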

[4] = tested on: SH-SY5Y; experiment: Neuroprotective activity against ATRA-differentiated and 3-NPA induced cell death in human SH-SY5Y cells assessed as cell death at 1 uM incubated for 48 hrs by propidium iodide staining based fluorescence assay (reference value: 100%); type: functional; how it was run: as §2
[5] = tested on: SH-SY5Y; experiment: Neuroprotective activity against ATRA-differentiated and 3-NPA induced cell death in human SH-SY5Y cells assessed as cell death at 10 uM incubated for 48 hrs by propidium iodide staining based fluorescence assay (reference value: 100%); type: functional; how it was run: as §2
[6] = tested on: SH-SY5Y; experiment: Neuroprotective activity against ATRA-differentiated and MPP+ induced cell death in human SH-SY5Y cells assessed as cell death at 0.1 uM incubated for 24 hrs by propidium iodide staining based fluorescence assay (reference value: 100%); type: functional
How it was run: (§3)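 ATRA-differentiated SH-SY5Y co-treated with compound and 5 mM MPP+ for 24 h; cell death by propidium iodide fluorescence, MPP+-treated signal set to 100 %.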

[7] = tested on: SH-SY5Y; experiment: Neuroprotective activity against ATRA-differentiated and MPP+ induced cell death in human SH-SY5Y cells assessed as cell death at 1 uM incubated for 24 hrs by propidium iodide staining based fluorescence assay (reference value: 100%); type: functional; how it was run: as §3
[8] = tested on: SH-SY5Y; experiment: Neuroprotective activity against ATRA-differentiated and MPP+ induced cell death in human SH-SY5Y cells assessed as cell death at 10 uM incubated for 24 hrs by propidium iodide staining based fluorescence assay (reference value: 100%); type: functional; how it was run: as §3
[9] = tested on: SH-SY5Y; experiment: Neuroprotective activity against ATRA-differentiated and MPP+ induced cell death in human SH-SY5Y cells assessed as cell death at 10 uM by LDH release assay (reference value: 100%); type: functional
How it was run: (§4)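 ATRA-differentiated SH-SY5Y co-treated with 5 mM MPP+ and compound; cell death by commercial LDH release kit; MPP+ value set to 100 %; triplicates on at least three independent days.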

[10] = tested on: SH-SY5Y; experiment: Neuroprotective activity against MPP+ induced cell death in human SH-SY5Y cells assessed as cell death at 10 uM by YOPRO-1 staining based assay; type: functional
How it was run: (§5)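 Neuron-like SH-SY5Y co-treated with compound and 5 mM MPP+ for 24 h; centrifuged at 500 × g, medium replaced by 1 μM YO-PRO1 in PBS for 15 min at room temperature; fluorescence 488/530 nm; MPP+ signal set to 100 %; triplicates on at least three independent days.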

[11] = tested on: SH-SY5Y; experiment: Neuroprotective activity against MPP+ induced cell death in human SH-SY5Y cells assessed as cell death at 10 uM incubated for 24 hrs by Cas-3, 7 staining based assay; type: functional
How it was run: (§6)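 Caspase-3/7 activation with Ac-DEVD-AFC substrate after 24 h co-treatment of neuron-like SH-SY5Y with compound and 5 mM MPP+; MPP+ signal set to 100 %; triplicates on at least three independent days.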

[12] = tested on: SH-SY5Y; experiment: Inhibition of MPP+ induced superoxide radical production in human SH-SY5Y cells at 10 uM incubated for 24 hrs by microplate reader assay (reference value: 100%); type: functional
How it was run: (§7)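 Neuron-like SH-SY5Y co-treated with 5 mM MPP+ and compound for 24 h; centrifuged at 500 × g, medium replaced with 10 μM dihydroethidium in PBS for 30 min, fluorescence 500/580 nm; MPP+ signal set to 100 %; triplicates on at least four independent days.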

[13] = tested on: SH-SY5Y; experiment: Inhibition of MPP+ induced mitochondrial depolarization in human SH-SY5Y cells at 0.1 uM incubated for 2 hrs by JC10 staining based confocal laser scanning microscopy; type: functional
How it was run: (§8)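 ATRA-differentiated SH-SY5Y co-treated with 5 mM MPP+ and compound for 2 h; mitochondrial membrane potential by JC10 ratiometric red/green signal (plate) and confocal imaging of JC10-stained cells (50 000 cells/well slides); DMSO control set to 100 %; triplicates on three independent days.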

[14] = tested on: SH-SY5Y; experiment: Inhibition of MPP+ induced mitochondrial depolarization in human SH-SY5Y cells at 1 uM incubated for 2 hrs by JC10 staining based confocal laser scanning microscopy; type: functional; how it was run: as §8
[15] = biological target: Acetylcholinesterase (Electrophorus electricus, UniProt O42275); experiment: Inhibition of electric eel AChE using acetylthiocholine as substrate by Ellman's method
[16] = biological target: Cholinesterase (Equus caballus, UniProt P81908); experiment: Inhibition of equine serum BChE using butyrylthiocholine as substrate by Ellman's method
How it was run: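 Equine serum BChE (0.2 U/mL final) with 40 μM butyrylthiocholine and 100 μM DTNB, modified Ellman spectrophotometry; compounds from DMSO diluted in water, five inhibitor concentrations; IC50 from regression of v0/vi versus inhibitor concentration; triplicate.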

[17] = Selectivity index, ratio of IC50 for electric eel AChE to IC50 for equine serum BChE
How it was run: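 Ratio of IC50 values from modified Ellman spectrophotometric assays with electric eel AChE and equine serum BChE. Each used enzyme at 0.2 U/mL final, acetylthiocholine or butyrylthiocholine at 40 μM, and DTNB at 100 μM. Inhibitors were dissolved in DMSO, diluted in water, and tested at five concentrations in triplicate. IC50 came from regression of v0/vi against inhibitor concentration.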

[18] = tested on: SH-SY5Y; experiment: Neuroprotective activity against MPP+ induced cell death in human SH-SY5Y cells assessed as decrease in PARP1 cleavage at 1 to 10 uM incubated for 24 hrs by immunoblotting analysis; type: functional, cell-based; settings: dose 1-10 µM
[19] = tested on: SH-SY5Y; experiment: Inhibition of MPP+ induced mitochondrial depolarization in human SH-SY5Y cells at 0.1 to 1 uM incubated for 2 hrs by JC10 staining based confocal laser scanning microscopy; type: functional, cell-based; settings: dose 0.1-1 µM; how it was run: as §8
[20] = tested on: SH-SY5Y; experiment: Inhibition of MPP+ induced Akt phosphorylation at Ser473 residues in human SH-SY5Y cells at 1 to 10 uM incubated for 24 hrs by Western blotting analysis; type: cell-based; settings: dose 1-10 µM
How it was run: (§9)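 ATRA-differentiated neuron-like SH-SY5Y co-treated with 5 mM MPP+ and compound for 24 h, lysed in RIPA buffer, SDS-PAGE, transfer to nitrocellulose, immunoblot for p-Akt (Ser473) and ERK1/2; HSP90 and β-actin loading controls; ECL chemiluminescence imaged by CCD camera.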

[21] = biological target: Mitogen-activated protein kinase; ERK1/ERK2 (Homo sapiens) (UniProt P27361+P28482); experiment: Inhibition of MPP+ induced ERK1/2 phosphorylation in human SH-SY5Y cells at 10 uM incubated for 24 hrs by Western blotting analysis; type: cell-based; how it was run: as §9
[22] = tested on: SH-SY5Y; experiment: Cytotoxicity against human SH-SY5Y cells at 10 uM; type: toxicity, cell-based
How it was run: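 SH-SY5Y differentiated to neuron-like phenotype with 10 μM all-trans retinoic acid for 48 h, 20 000 cells/well, then exposed to compound for 72 h (DMSO ≤0.5 %). Propidium iodide exclusion fluorescence; dead-cell proportion expressed relative to Triton X-100 (1 %, 1 min) lysed control.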

[23] = tested on: SH-SY5Y; experiment: Potentiation of MPP+ induced toxicity in human SH-SY5Y cells assessed as increase in cell death at 10 uM; type: cell-based
How it was run: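 Neuron-like SH-SY5Y co-treated for 24 h with 5 mM MPP+, compound and CB2 inverse agonist AM630 or antagonist SR144528 at 0.1, 1 or 10 μM; CB2 ligands also tested alone and with MPP+; cell death read-out; triplicates on three independent days.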

[24] = tested on: SH-SY5Y; experiment: Neuroprotective activity against ATRA-differentiated and MPP+ induced cell death in human SH-SY5Y cells assessed as cell death at 1 uM by LDH release assay (reference value: 100%); type: functional; how it was run: as §4
[25] = tested on: SH-SY5Y; experiment: Neuroprotective activity against MPP+ induced cell death in human SH-SY5Y cells assessed as cell death at 1 uM by YOPRO-1 staining based assay; type: functional; how it was run: as §5
[26] = tested on: SH-SY5Y; experiment: Neuroprotective activity against MPP+ induced cell death in human SH-SY5Y cells assessed as cell death at 1 uM incubated for 24 hrs by Cas-3, 7 staining based assay; type: functional; how it was run: as §6
[27] = tested on: SH-SY5Y; experiment: Inhibition of MPP+ induced superoxide radical production in ATRA-differentiated human SH-SY5Y cells at 1 uM incubated for 24 hrs by MitoSOX staining based confocal laser scanning microscopy; type: functional, cell-based
How it was run: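 50 000 cells seeded on chamber slides, ATRA-differentiated, co-treated with 5 mM MPP+ and compound for 24 h, then stained with MitoSOX and imaged by confocal laser-scanning microscopy (63× objective).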

[28] = tested on: SH-SY5Y; experiment: Inhibition of MPP+ induced superoxide radical production in human SH-SY5Y cells at 1 uM incubated for 24 hrs by microplate reader assay (reference value: 100%); type: functional; how it was run: as §7
[29] = tested on: SH-SY5Y; experiment: Inhibition of MPP+ induced mitochondrial superoxide radical production in human SH-SY5Y cells at 0.1 to 10 uM incubated for 24 hrs by MitoSOX staining based microplate reader assay; type: functional, cell-based; settings: dose 0.1-10 µM; how it was run: as §1
[30] = tested on: SH-SY5Y; experiment: Inhibition of MPP+ induced mitochondrial superoxide radical production in human SH-SY5Y cells at 1 uM incubated for 24 hrs by MitoSOX staining based microplate reader assay (reference value: 100%); type: functional; how it was run: as §1

Cholinesterase, sequence (P81908 whole entry): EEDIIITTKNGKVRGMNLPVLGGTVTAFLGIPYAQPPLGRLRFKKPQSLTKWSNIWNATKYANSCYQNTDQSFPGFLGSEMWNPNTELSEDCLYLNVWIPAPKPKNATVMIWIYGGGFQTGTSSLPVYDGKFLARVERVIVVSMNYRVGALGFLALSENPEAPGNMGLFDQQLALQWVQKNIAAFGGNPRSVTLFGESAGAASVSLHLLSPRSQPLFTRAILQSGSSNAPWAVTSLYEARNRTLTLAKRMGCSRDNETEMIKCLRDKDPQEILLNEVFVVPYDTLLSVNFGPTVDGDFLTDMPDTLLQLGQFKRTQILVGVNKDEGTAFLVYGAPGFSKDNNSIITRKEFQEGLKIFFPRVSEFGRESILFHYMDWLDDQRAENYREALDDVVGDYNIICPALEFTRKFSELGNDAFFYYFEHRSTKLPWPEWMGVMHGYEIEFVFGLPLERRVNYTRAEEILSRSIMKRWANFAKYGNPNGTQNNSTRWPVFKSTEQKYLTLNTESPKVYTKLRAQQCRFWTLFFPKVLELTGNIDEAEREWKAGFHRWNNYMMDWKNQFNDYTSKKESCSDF
Acetylcholinesterase, sequence (O42275 whole entry): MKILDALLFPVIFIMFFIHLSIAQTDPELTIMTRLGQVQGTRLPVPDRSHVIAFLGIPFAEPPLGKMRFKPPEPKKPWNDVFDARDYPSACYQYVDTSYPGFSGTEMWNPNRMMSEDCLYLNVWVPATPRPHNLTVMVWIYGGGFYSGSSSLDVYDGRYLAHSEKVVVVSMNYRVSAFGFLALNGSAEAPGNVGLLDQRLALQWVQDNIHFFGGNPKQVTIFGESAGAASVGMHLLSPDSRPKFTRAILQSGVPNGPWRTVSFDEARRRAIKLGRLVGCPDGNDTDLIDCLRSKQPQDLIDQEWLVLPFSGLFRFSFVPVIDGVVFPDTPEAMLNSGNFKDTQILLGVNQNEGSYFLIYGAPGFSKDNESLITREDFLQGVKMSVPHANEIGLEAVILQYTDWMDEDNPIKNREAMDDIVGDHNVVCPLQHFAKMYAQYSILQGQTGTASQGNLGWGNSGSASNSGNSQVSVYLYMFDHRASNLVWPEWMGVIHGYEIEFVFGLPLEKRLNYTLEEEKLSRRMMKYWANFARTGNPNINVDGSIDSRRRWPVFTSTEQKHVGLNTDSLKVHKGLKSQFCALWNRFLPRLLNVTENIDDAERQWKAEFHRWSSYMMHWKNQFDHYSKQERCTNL
Mitogen-activated protein kinase; ERK1/ERK2 (Homo sapiens), sequence (P27361 whole entry, looked up): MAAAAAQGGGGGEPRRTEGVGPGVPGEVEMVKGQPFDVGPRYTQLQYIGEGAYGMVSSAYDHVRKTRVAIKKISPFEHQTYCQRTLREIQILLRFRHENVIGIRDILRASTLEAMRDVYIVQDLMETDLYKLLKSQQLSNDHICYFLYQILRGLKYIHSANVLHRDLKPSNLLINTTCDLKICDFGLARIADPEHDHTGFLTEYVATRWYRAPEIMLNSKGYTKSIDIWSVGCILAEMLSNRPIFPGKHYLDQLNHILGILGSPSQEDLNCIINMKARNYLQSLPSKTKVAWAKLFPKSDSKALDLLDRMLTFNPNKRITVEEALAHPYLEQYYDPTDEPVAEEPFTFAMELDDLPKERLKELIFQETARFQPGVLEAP
Mitogen-activated protein kinase; ERK1/ERK2 (Homo sapiens), sequence (P28482 whole entry, looked up): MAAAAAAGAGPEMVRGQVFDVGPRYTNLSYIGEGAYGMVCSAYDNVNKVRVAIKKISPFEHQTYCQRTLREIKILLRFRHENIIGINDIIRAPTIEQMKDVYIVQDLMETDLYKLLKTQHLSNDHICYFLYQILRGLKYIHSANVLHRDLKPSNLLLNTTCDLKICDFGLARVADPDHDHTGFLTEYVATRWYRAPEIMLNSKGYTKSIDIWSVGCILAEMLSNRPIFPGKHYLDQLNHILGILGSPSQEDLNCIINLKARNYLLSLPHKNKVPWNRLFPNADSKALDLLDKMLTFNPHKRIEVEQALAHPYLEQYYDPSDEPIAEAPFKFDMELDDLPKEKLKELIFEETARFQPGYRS

Row | Compound | inhibition at 10 µM [1] | Activity [2] | Activity [3] | Activity [4] | Activity [5] | Activity [6] | Activity [7] | Activity [8] | Activity [9] | Activity [10] | inhibition at 10 µM [12] | inhibition at 1 µM [14] | IC50 [15] | IC50 [16] | Ratio IC50 [17] | Activity [24] | Activity [25] | Activity [26] | further results
1 | Brc1ccc2nc3c(n2c1)C1(CCCCC1)Nc1ccccc1-3 | 58.8% | 12.3% | 97.7% | 88.4% | 59.5% | 94.8% | 56.5% | 33.9% | 64.7% | 58% | 65.6% | 100% | 20 µM | 19.6 µM | 1.02 | – | – | – | Activity [11]: 55.8%; inhibition at 0.1 µM [13]: 91.7%
2 | O=c1c2ccccc2[se]n1-c1ccccc1 [EBSELEN] | 63.3% | 18.3% | 118.7% | 112% | 132.9% | 99.5% | 80% | 27.5% | 59.2% | 53.4% | 57.1% | – | 12.7 µM | 12.1 µM | 1.05 | – | – | – | Activity [18]: Active; inhibition [19]: inactive; inhibition [20]: inactive; inhibition [21]: inactive
3 | Cc1ccc(Cn2nc(C(=O)N[C@@H]3C(C)(C)[C@@H]4CC[C@@]3(C)C4)cc2-c2ccc(Cl)c(C)c2)cc1 | – | – | – | – | – | – | – | – | – | – | – | – | – | – | – | – | – | – | Activity [22]: Non-Toxic; Activity [23]: Toxic
4 | Brc1ccc2nc3c(n2c1)C1(CCCC1)Nc1ccccc1-3 | 41.3% | 12.2% | 78.4% | 63.9% | 59.7% | 66.4% | 31.8% | 27.5% | 51.9% | 43.5% | 52.2% | 78.5% | 27 µM | 10.7 µM | 2.51 | 58.5% | 47.3% | 49.4% | Activity [11]: 72.6%; inhibition [27]: Active
5 | COc1ccc(C(=O)c2c(C)n(CCN3CCOCC3)c3cc(I)ccc23)cc1 | – | – | – | – | – | – | – | – | – | – | – | – | – | – | – | – | – | – | Activity [22]: Toxic; Activity [23]: > 12%
6 | Cc1ccn2c3c(nc2c1)-c1ccccc1NC31CCCCC1 | – | 11.4% | 75.5% | 62.6% | 55.2% | 60.8% | 38.2% | 75% | – | – | – | 100% | 16.4 µM | 10.4 µM | 1.57 | 65.4% | 58.1% | 52.6% | inhibition at 1 µM [28]: 67.1%; inhibition [29]: inactive; inhibition at 0.1 µM [13]: 78.7%
7 | c1ccc2c(c1)NC1(CCCCC1)c1c-2nc2ccccn12 | – | 12.2% | 78.5% | 64% | 65.8% | 57% | 37.3% | 52.7% | – | – | – | 70.6% | 34 µM | 19.8 µM | 1.72 | 65.1% | 58.7% | 59.1% | inhibition at 1 µM [30]: 61.7%; inhibition at 1 µM [28]: 59.9%
